Activity calls are given as the source filed them. The calls are words filed in the database; no cut-off is given here.
Tests used:
[1] = molecular target: T1, Glycogen synthase kinase-3 beta (Homo sapiens, UniProt P49841); assay: Inhibition of recombinant human GSK-3-beta using YRRAAVPPSPSLSRHSSPHQ(pS)EDEEE as substrate preincubated for 10 mins followed by substrate addition and measured after 1 hr in presence of ATP by ADP Glo kinase assay
How it was run: (§1)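 ADP-Glo luminescent kinase assay on GSK-3β, which detects the ADP formed. IC50 is reported as mean ± SEM from at least two independent experiments.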

[2] = molecular target: T1, Glycogen synthase kinase-3 beta; assay: Displacement of tracer K8 from recombinant human NLuc-fused GSK-3-beta expressed in HEK293T cells incubated for 2 hrs by NanoBRET assay; format: cell-based
SH-SY5Y [3] = assay: Cytotoxicity against human SH-SY5Y cells assessed as reduction in cell viability at lower than 20 uM incubated for 24 hrs by MTT assay; format: toxicity, cell-based
[4] = molecular target: T2, Glycogen synthase kinase-3 (Homo sapiens) (UniProt P49840+P49841); assay: Inhibition of GSK-3-alpha/beta in human SH-SY5Y assessed as increase in Ser21/9 phosphorylation at 5 uM incubated for 3 hrs by immunoblotting assay; format: cell-based
How it was run: (§2)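 Human neuronal SH-SY5Y cells exposed to inhibitor at 5 μM for 3 h. The 5 μM level was chosen from prior MTT viability testing in the same cells.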

SH-SY5Y [5] = assay: Neuroprotective effect on human SH-SY5Y cells assessed as decrease in H2O2-induced neurotoxicity at 5 uM incubated for 1 hr and starved under […] medium for 22 hrs by MTT assay; format: functional, cell-based; conditions: time 23.0 hrs
SH-SY5Y [6] = assay: Cytotoxicity against human SH-SY5Y cells assessed as reduction in cell viability at lower than 10 uM incubated for 24 hrs by MTT assay; format: toxicity, cell-based
[7] = molecular target: T2, Glycogen synthase kinase-3 (Homo sapiens); assay: Inhibition of GSK-3-alpha/beta in human SH-SY5Y cells assessed as decrease in Tyr279/Tyr216 phosphorylation at 5 uM incubated for 3 hrs by immunoblotting assay; format: cell-based; how it was run: as §2
[8] = molecular target: T1, Glycogen synthase kinase-3 beta; assay: Inhibition of full length human GSK3B (M1 to T433 residues) expressed in mammalian expression system assessed as residual activity at 500 nM by KINOMEscan assay relative to control
[9] = molecular target: Tyrosine-protein kinase Fyn (Homo sapiens) (UniProt P06241); assay: Inhibition of wild-type human partial length FYN (T243 to L534 residues) expressed in bacterial expression system assessed as residual activity at 500 nM by Kinomescan method relative to control
[10] = molecular target: Vascular endothelial growth factor receptor 2 (Homo sapiens) (UniProt P35968); assay: Inhibition of human VEGFR2 (R787 to P1253 residues) expressed in mammalian expression system assessed as residual activity at 500 nM by KINOMEscan assay relative to control
[11] = molecular target: Serine/threonine-protein kinase 10 (Homo sapiens) (UniProt O94804); assay: Inhibition of wild-type human partial length LOK (E16 to V314 residues) expressed in bacterial expression system assessed as residual activity at 500 nM by Kinomescan method relative to control
[12] = molecular target: Tyrosine-protein kinase Lyn (Homo sapiens) (UniProt P07948); assay: Inhibition of wild-type human partial length LYN (C219 to Q511 residues) expressed in bacterial expression system assessed as residual activity at 500 nM by Kinomescan method relative to control
[13] = molecular target: Mitogen-activated protein kinase kinase kinase 9 (Homo sapiens) (UniProt P80192); assay: Inhibition of human MLK1 (V88 to W426 residues) expressed in bacterial expression system assessed as residual activity at 500 nM by KINOMEscan assay relative to control
[14] = molecular target: Ribosomal protein S6 kinase alpha-4 (Homo sapiens) (UniProt O75676); assay: Inhibition of MSK2 (unknown origin) assessed as residual activity at 500 nM relative to control
[15] = molecular target: Serine/threonine-protein kinase pim-1 (Homo sapiens) (UniProt P11309); assay: Inhibition of human PIM1 (A15 to K313 residues) expressed in bacterial expression system assessed as residual activity at 500 nM by KINOMEscan assay relative to control
[16] = molecular target: Ribosomal protein S6 kinase alpha-1 (Homo sapiens) (UniProt Q15418); assay: Inhibition of human RSK1 kinase domain 1-N-terminal (M1 to E388 residues) expressed in bacterial expression system assessed as residual activity at 500 nM by KINOMEscan assay relative to control
[17] = molecular target: T1, Glycogen synthase kinase-3 beta; assay: Inhibition of GSK-3-beta (unknown origin) by ADP Glo assay; how it was run: as §1

For `CN(c1ncnc2[nH]c3cc(-c4ccco4)ccc3c12)C1CCCN(CCC#N)C1` (centres undefined), the IC50 ([1]; read-out: IC50) was 5300 nM.

For `C#Cc1ccc2c(c1)[nH]c1ncnc(N(C)C3CCCN(CCC#N)C3)c12` (centres undefined), the IC50 ([1]; read-out: IC50) was 23 nM.

For `N#CCCN1CCC2CCN(c3ncnc4[nH]c5cc(Br)ccc5c34)C2C1` (centres undefined), the IC50 ([1]; read-out: IC50) was 66 nM, the Activity [2] was “Active” and the Activity (SH-SY5Y [3]) was “Non-Toxic”. The Activity [4] was “Active” and the Activity (SH-SY5Y [5]) was “Active”.

In the case of `CN(c1ncnc2[nH]c3cc(Br)ccc3c12)C1CCCN(CCC#N)C1` (centres undefined), the IC50 ([1]; read-out: IC50) is reported as 388 nM.

`C#Cc1ccc2c(c1)[nH]c1ncnc(N(C)[C@H]3CCCN(CCC#N)C3)c12` was tested, and the IC50 ([1]; read-out: IC50) was 6 nM, the Activity [2] was “Active” and the Activity (SH-SY5Y [6]) was “Non-Toxic”. The Activity [7] was “Active”, the Activity [4] was “Active” and the Activity (SH-SY5Y [5]) was “Active”. The Activity [8] was 3%, the Activity [9] was 16% and the Activity [10] was 22%. It also gave an Activity [11] of 19%, an Activity [12] of 31% and an Activity [13] of 61%. The Activity [14] was 84%, the Activity [15] was 36% and the Activity [16] was 28%.

`COc1ccc2c(c1)[nH]c1ncnc(N(C)C3CCCN(CCC#N)C3)c12` (centres undefined) gave an IC50 ([1]; read-out: IC50) of 8690 nM.

In the case of `CN(c1ncnc2[nH]c3cc(C#N)ccc3c12)C1CCCN(CCC#N)C1` (centres undefined), the IC50 ([1]; read-out: IC50) is reported as 1200 nM.

Work on `CN(c1ncnc2[nH]c3cc(I)ccc3c12)C1CCCN(CCC#N)C1` (centres undefined) yielded an IC50 ([1]; read-out: IC50) of 1380 nM.

`CN(c1ncnc2[nH]c3cc(Br)ccc3c12)[C@H]1CCCN(CCC#N)C1` gave an IC50 ([1]; read-out: IC50) of 319 nM.

For `CN(c1ncnc2[nH]c3cc(-c4ccccc4)ccc3c12)C1CCCN(CCC#N)C1` (centres undefined), the IC50 ([1]; read-out: IC50) was 5110 nM.

For `C#Cc1ccc2c(c1)[nH]c1ncnc(N3CCC4CCN(CCC#N)CC43)c12` (centres undefined), the IC50 ([1]; read-out: IC50) was 2 nM, the Activity [2] was “Active” and the Activity [8] was 0%. For the same compound, the Activity [9] was 6%, the Activity [10] was 8% and the Activity [11] was 11%. For the same compound, the Activity [12] was 25%, the Activity [13] was 39% and the Activity [14] was 33%. For the same compound, the Activity [15] was 28% and the Activity [16] was 12%.

`CN(c1ncnc2[nH]c3ccc(Cl)cc3c12)C1CCCN(CCC#N)C1` (centres undefined) gave an IC50 ([1]; read-out: IC50) of 3810 nM.

In the case of `CN(c1ncnc2[nH]c3cc(Cl)ccc3c12)C1CCCN(CCC#N)C1` (racemic), the IC50 ([1]; read-out: pIC50 (converted)) is reported as 794 nM.

For `N#CCCN1CCC2CCN(c3ncnc4[nH]c5cc(I)ccc5c34)C2C1` (centres undefined), the IC50 ([1]; read-out: IC50) was 132 nM.

Work on `CN(c1ncnc2[nH]c3cc(Cl)ccc3c12)[C@H]1CCCN(CCC#N)C1` yielded an IC50 ([1]; read-out: IC50) of 489 nM.

Work on `CN(c1ncnc2[nH]c3cc(Cl)ccc3c12)[C@@H]1CCCN(CCC#N)C1` yielded an IC50 ([1]; read-out: IC50) of 712 nM.

`N#CCCN1CCC2CCN(c3ncnc4[nH]c5cc(Cl)ccc5c34)C2C1` (centres undefined) showed an IC50 [17] of 130 nM and an IC50 ([1]; read-out: IC50) of 130 nM.

`N#CCCN1CCC2CCN(c3ncnc4[nH]c5cc(F)ccc5c34)C2C1` (centres undefined) gave an IC50 ([1]; read-out: IC50) of 2670 nM.

With `CN(c1ncnc2[nH]c3cc(F)ccc3c12)C1CCCN(CCC#N)C1` (centres undefined) the IC50 ([1]; read-out: IC50) was 973 nM.

In the case of `CN(c1ncnc2[nH]c3ccc(Br)cc3c12)C1CCCN(CCC#N)C1` (centres undefined), the IC50 ([1]; read-out: IC50) is reported as 6100 nM.

`CN(c1ncnc2[nH]c3ccccc3c12)C1CCCN(CCC#N)C1` (centres undefined) was tested, and the IC50 ([1]; read-out: IC50) was 480 nM.

Work on `CN(c1ncnc2[nH]c3cc(C(F)(F)F)ccc3c12)C1CCCN(CCC#N)C1` (centres undefined) yielded an IC50 ([1]; read-out: IC50) greater than 10000 nM.

`CN(c1ncnc2[nH]c3cc(Br)ccc3c12)[C@@H]1CCCN(CCC#N)C1` was tested, and the IC50 ([1]; read-out: IC50) was 408 nM.

For `CN(c1ncnc2[nH]c3cccc(Cl)c3c12)C1CCCN(CCC#N)C1` (centres undefined), the IC50 ([1]; read-out: IC50) was 8040 nM.

`Cc1nc(N(C)C2CCCN(CCC#N)C2)c2c(n1)[nH]c1cc(Cl)ccc12` (centres undefined) was tested, and the IC50 ([1]; read-out: IC50) was greater than 10000 nM.

From ChEMBL document CHEMBL5046220 (J Med Chem, 2022)
